Laboratory results: ChEMBL document CHEMBL2062382, “Bicyclic C21 terpenoids from the marine sponge Clathria compressa” (J Nat Prod, 2012)
Converted amounts (≈) assume the structure as drawn. The source made the active and inactive calls. No cut-off for these calls is given here.

Legend:
Staphylococcus aureus [1] = test: Antibacterial activity against vancomycin-resistant Staphylococcus aureus up to 128 ug/ml after 20 hrs by broth microdilution method; assay type: functional, organism-based
Procedure, shortened: (§1)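 ATCC strains grown on Müller-Hinton agar 37 °C 24 h, then in Müller-Hinton broth 37 °C 24 h. MIC by two-fold serial broth microdilution, 0.01 to 128 μg/mL; samples dissolved in 5% DMSO in water, final DMSO below 0.5% in all wells, duplicate. Mid-log cells at initial A600 0.001; read after 20 h at 37 °C with gentle shaking. Methicillin control included.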

Staphylococcus aureus [2] = test: Antibacterial activity against Staphylococcus aureus ATCC 6538P up to 128 ug/ml after 20 hrs by broth microdilution method; assay type: functional, organism-based
Procedure, shortened: (§2)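 Strains are grown on Müller-Hinton agar at 37 °C for 24 h, then in Müller-Hinton broth at 37 °C for 24 h. Mid-log cells at an initial 600 nm absorbance of 0.001 are exposed to two-fold serial dilutions from 0.01 to 128 µg/mL, in duplicate. Samples are dissolved in 5% DMSO/H2O, giving final DMSO below 0.5% in wells and matched in controls. Methicillin is the reference. MIC is read after 20 h at 37 °C with gentle shaking.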

Staphylococcus aureus [3] = test: Antibacterial activity against methicillin-resistant Staphylococcus aureus ATCC 33591 up to 128 ug/ml after 20 hrs by broth microdilution method; assay type: functional, organism-based; procedure, shortened: as §1
Klebsiella pneumoniae = test: Antibacterial activity against Klebsiella pneumoniae ATCC 10031 at 128 ug/ml after 20 hrs by broth microdilution method; assay type: functional, organism-based; procedure, shortened: as §2
[4] = Cytotoxicity against human BG02 cells at 40 uM; assay type: cell-based; details: bg02, 40 µM
Procedure, shortened: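 Growth inhibition of human embryonic stem cells (BG02) was tracked by real-time cell electronic sensing (RT-CES) in a 96-well format, with each compound tested at 40 µM.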

Escherichia coli = test: Antibacterial activity against Escherichia coli KCTC 1923 at 128 ug/ml after 20 hrs by broth microdilution method; assay type: functional, organism-based
Staphylococcus aureus [5] = test: Antibacterial activity against vancomycin-resistant Staphylococcus aureus after 20 hrs by broth microdilution method; assay type: functional; procedure, shortened: as §1
Staphylococcus aureus [6] = test: Antibacterial activity against methicillin-resistant Staphylococcus aureus ATCC 33591 after 20 hrs by broth microdilution method; assay type: functional; details: ATCC 33591, 20 h; procedure, shortened: as §1
Staphylococcus aureus [7] = test: Antibacterial activity against Staphylococcus aureus ATCC 6538P after 20 hrs by broth microdilution method; assay type: functional; procedure, shortened: as §2

Structure (SMILES): C=C1CC[C@@H]2[C@](C)(CCC[C@@]2(C)/C=C/C=C(C)C)[C@H]1CC(=O)NCCS(=O)(=O)O (relative stereo)
- Activity (Staphylococcus aureus [1]): inactive
- Activity (Staphylococcus aureus [2]): inactive
- Activity (Staphylococcus aureus [3]): inactive
- Activity (Klebsiella pneumoniae): inactive
- Activity [4]: Non-toxic
- Activity (Escherichia coli): inactive

Structure (SMILES): C=C1CC[C@@H]2[C@](C)(CCC[C@@]2(C)/C=C/C=C(C)C)[C@H]1CC(=O)O (relative stereo)
- MIC (Staphylococcus aureus [5]): 64 µg/mL (≈ 202 µM)
- MIC (Staphylococcus aureus [6]): 64 µg/mL (≈ 202 µM)
- MIC (Staphylococcus aureus [7]): 32 µg/mL (≈ 101 µM)
- Activity (Klebsiella pneumoniae): inactive
- Activity [4]: Non-toxic
- Activity (Escherichia coli): inactive

Structure (SMILES): C=C1CC[C@@H]2[C@](C)(CCC[C@@]2(C)/C=C/C(O)C(C)(C)O)[C@H]1CC(=O)NCCS(=O)(=O)O (relative stereo)
- Activity (Staphylococcus aureus [1]): inactive
- Activity (Staphylococcus aureus [2]): inactive
- Activity (Staphylococcus aureus [3]): inactive
- Activity (Klebsiella pneumoniae): inactive
- Activity [4]: Non-toxic
- Activity (Escherichia coli): inactive
